Type in all cases: in vitro ADME
The target in one data set is T1, OATP2B1 (Homo sapiens, UniProt O94956).
T1 sequence (O94956 1-709): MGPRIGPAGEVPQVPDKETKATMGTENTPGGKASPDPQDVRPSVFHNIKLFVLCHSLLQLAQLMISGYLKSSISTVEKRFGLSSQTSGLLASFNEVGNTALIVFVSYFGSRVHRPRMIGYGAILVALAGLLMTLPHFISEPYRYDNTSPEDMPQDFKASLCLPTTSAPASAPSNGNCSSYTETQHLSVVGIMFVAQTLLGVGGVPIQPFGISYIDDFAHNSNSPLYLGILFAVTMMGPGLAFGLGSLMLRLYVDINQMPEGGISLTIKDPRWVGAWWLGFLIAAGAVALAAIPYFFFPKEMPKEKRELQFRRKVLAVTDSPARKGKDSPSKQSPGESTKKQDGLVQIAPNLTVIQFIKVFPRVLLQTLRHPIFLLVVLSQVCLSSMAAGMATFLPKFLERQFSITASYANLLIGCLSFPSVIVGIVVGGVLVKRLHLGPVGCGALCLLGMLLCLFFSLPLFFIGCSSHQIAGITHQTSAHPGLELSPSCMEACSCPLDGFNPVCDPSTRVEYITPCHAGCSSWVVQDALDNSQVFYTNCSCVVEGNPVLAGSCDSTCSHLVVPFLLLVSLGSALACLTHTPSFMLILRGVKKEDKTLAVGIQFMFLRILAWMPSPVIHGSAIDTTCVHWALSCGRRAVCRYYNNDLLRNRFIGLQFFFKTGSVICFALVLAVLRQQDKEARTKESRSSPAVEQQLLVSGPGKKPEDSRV
In words: Uptake into transporter-transfected vs wild-type HEK293 cells. The following applies: rosuvastatin 1 µM, two to four minutes. A digest of the protocol:
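HEK293 cells stably transfected with OATP1B1*1A, OATP1B3 or OATP2B1, plus wild-type cells, were seeded on poly-D-lysine plates. Culture was 48 h at 37°C in DMEM with 10% FBS, pyruvate, nonessential amino acids and GlutaMAX. Test compound was 1 µM for 2 min; rosuvastatin probe was 1 µM over 2–4 min. Cells were washed four times in ice-cold buffer and lysed in methanol with internal standard. Readouts were uptake ratio versus wild-type and glucuronide/probe ratio of ratios; mean ± SD, n=3 in one experiment.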

Another data set has as its target T2, OATP1B1*5 (Homo sapiens, UniProt Q9Y6L6, V174A).
T2 sequence (Q9Y6L6 1-691 V174A): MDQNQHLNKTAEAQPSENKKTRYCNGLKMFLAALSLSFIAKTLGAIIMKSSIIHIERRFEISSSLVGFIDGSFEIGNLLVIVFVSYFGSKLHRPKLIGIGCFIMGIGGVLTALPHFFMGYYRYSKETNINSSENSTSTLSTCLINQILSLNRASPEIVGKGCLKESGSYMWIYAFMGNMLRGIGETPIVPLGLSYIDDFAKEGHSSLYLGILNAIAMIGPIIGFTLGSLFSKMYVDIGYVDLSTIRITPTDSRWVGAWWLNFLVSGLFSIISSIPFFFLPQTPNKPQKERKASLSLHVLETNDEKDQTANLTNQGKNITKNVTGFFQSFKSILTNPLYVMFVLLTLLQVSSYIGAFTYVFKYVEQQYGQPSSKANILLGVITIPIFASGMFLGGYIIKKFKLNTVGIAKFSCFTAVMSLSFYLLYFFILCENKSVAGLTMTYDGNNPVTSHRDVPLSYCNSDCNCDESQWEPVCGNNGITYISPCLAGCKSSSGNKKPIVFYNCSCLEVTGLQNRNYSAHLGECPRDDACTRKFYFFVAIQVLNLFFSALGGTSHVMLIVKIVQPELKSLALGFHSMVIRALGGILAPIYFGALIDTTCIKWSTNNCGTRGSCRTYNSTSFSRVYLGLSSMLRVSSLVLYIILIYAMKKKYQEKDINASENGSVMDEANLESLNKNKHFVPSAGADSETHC
In words: Uptake into OATP1B1 variant-transfected vs wild-type HEK293 cells. Conditions: for Uptake ratio (vs. wild‐type HEK293 cells): 2 minutes. A digest of the protocol: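 HEK293 cells stably expressing an OATP1B1 variant, alongside wild-type HEK293, were seeded at 0.5–1.2 × 10⁵ cells/well on poly-D-lysine plates. They grew 48 h at 37°C and 5% CO₂ in DMEM with 10% FBS, 1% pyruvate, nonessential amino acids and GlutaMAX. Substrate was 1 µM (0.5 µM where footnoted) for 2 min, then four ice-cold buffer washes and methanol lysis with internal standard. Uptake ratio (transfected/wild-type) is expressed as % of OATP1B1*14 in the same experiment; n=3 determinations.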

The next data set concerns the target T3, OATP1B1*14 (Homo sapiens, UniProt Q9Y6L6, N130D/P155T).
T3 sequence (Q9Y6L6 1-691 N130D/P155T): T2 sequence (Q9Y6L6 1-691 V174A) with N130D, P155T, A174V
Description: Uptake into OATP1B1 variant-transfected vs wild-type HEK293 cells. The following applies: for Uptake ratio as percentage of OATP1B1*14 in the same experiment: OATP1B1*14 (reference); for Uptake ratio (vs. wild‐type HEK293 cells): OATP1B1*14, 2 minutes.

[1] abbreviates: experiment 1, substrate concentration 0.5 µM.

Residue numbers refer to the chain shown, from its start.

As for `CC(C)c1nc(N(C)S(C)(=O)=O)nc(-c2ccc(F)cc2)c1/C=C/[C@@H](O)C[C@@H](O)CC(=O)O` [Rosuvastatin], the “Uptake ratio (vs. wild‐type HEK293 cells), probe” value on OATP2B1 is 71.1 ± 9.6. The “Uptake ratio as percentage of OATP1B1*14 in the same experiment” value at OATP1B1*5 (setting [1]) came out at 16%; on OATP1B1*5 (experiment 2, substrate 1 µM) it was 15%; on OATP1B1*14 (setting [1]), 100%; on OATP1B1*14 (experiment 2, substrate 1 µM) it was 100%. For the same compound, the “Uptake ratio (vs. wild‐type HEK293 cells)” value was determined as 2.4 ± 0.4 on OATP1B1*5 (setting [1]); 5.9 ± 0.5 on OATP1B1*5 (experiment 2, substrate 1 µM); 15 ± 0.2 at OATP1B1*14 (setting [1]); 40 ± 3.3 at OATP1B1*14 (experiment 2, substrate 1 µM); 85 ± 5.3 at OATP1B1*14 (experiment 3, substrate 1 µM).
